Reference: ChEMBL document CHEMBL1275556, “High prevalence of plasmid-mediated quinolone resistance genes qnr and aac(6')-Ib-cr in clinical isolates of Enterobacteriaceae from nine teaching hospitals in China” (2008)
In brackets after ≈: the same amount, converted by molar mass.

Legend:
Klebsiella pneumoniae [1] = assay: Antimicrobial activity against aac(6')-Ib-cr-positive Klebsiella pneumoniae JN132 harboring GyrA S83I, ParC S80I mutant, wild-type GyrB and qnrB genes by agar dilution method in presence of clavulanic acid; assay type: functional
Procedure, shortened: (§1)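 MICs measured by CLSI agar dilution (M7-A7) and interpreted against CLSI M100-S17 breakpoints. Strains were clinical Enterobacteriaceae isolates or the azide-resistant E. coli J53 recipient.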

Citrobacter freundii [2] = assay: Antimicrobial activity against aac(6')-Ib-cr-positive Citrobacter freundii PU55T harboring wild-type GyrA, ParC, GyrB and qnrA genes by agar dilution method
Enterobacter cloacae [3] = assay: Antimicrobial activity against aac(6')-Ib-cr-negative Enterobacter cloacae FJ67T harboring qnrS gene by agar dilution method; assay type: functional
Enterobacter cloacae [4] = assay: Antimicrobial activity against aac(6')-Ib-cr-negative Enterobacter cloacae FJ61T harboring qnrS gene by agar dilution method; assay type: functional
Escherichia coli [5] = assay: Antimicrobial activity against aac(6')-Ib-cr-negative Escherichia coli PU12T harboring wild-type GyrA, GyrB, ParC and qnrS genes by agar dilution method in presence of clavulanic acid; assay type: functional
Procedure, shortened: (§2)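 Transconjugants came from conjugation of qnr and/or aac(6')-Ib-cr-carrying donors with azide-resistant E. coli J53. […] MICs were determined by CLSI agar dilution (M7-A7) and interpreted by M100-S17.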

Enterobacter cloacae [6] = assay: Antimicrobial activity against aac(6')-Ib-cr-positive Enterobacter cloacae FJ63 harboring GyrA S83I, GyrA D87A, ParC S80I mutant, wild-type GyrB and qnrS genes by agar dilution method; assay type: functional
Enterobacter cloacae [7] = assay: Antimicrobial activity against aac(6')-Ib-cr-negative Enterobacter cloacae GZ51 harboring qnrA gene by agar dilution method in presence of clavulanic acid; assay type: functional
Procedure, shortened: (§3)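 MICs were determined by CLSI agar dilution (M7-A7) and interpreted by CLSI M100-S17 breakpoints. The curator's line names the β-lactamase inhibitor added.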

Enterobacter cloacae [8] = assay: Antimicrobial activity against aac(6')-Ib-cr-negative Enterobacter cloacae FJ67 harboring […] and qnrS genes by agar dilution method; assay type: functional
Klebsiella pneumoniae [9] = assay: Antimicrobial activity against aac(6')-Ib-cr-negative Klebsiella pneumoniae SY22 harboring GyrA S83I, ParC S80I mutant, wild-type GyrB and qnrS genes by agar dilution method in presence of clavulanic acid; assay type: functional; procedure, shortened: as §3
Escherichia coli [10] = assay: Antimicrobial activity against Escherichia coli J53 harboring wild-type GyrA, ParC, GyrB genes by agar dilution method in presence of beta-lactamase inhibitor clavulanic acid; assay type: functional; procedure, shortened: as §3
Enterobacter cloacae [11] = assay: Antimicrobial activity against aac(6')-Ib-cr-negative Enterobacter cloacae WH42T harboring qnrA gene by agar dilution method; assay type: functional
Klebsiella pneumoniae [12] = assay: Antimicrobial activity against aac(6')-Ib-cr-positive Klebsiella pneumoniae WH99 harboring wild-type GyrA, ParC, GyrB and qnrB genes by agar dilution method in presence of clavulanic acid; assay type: functional; procedure, shortened: as §1
Klebsiella pneumoniae [13] = assay: Antimicrobial activity against aac(6')-Ib-cr-positive Klebsiella pneumoniae GZ40T harboring qnrB gene by agar dilution method
Enterobacter cloacae [14] = assay: Antimicrobial activity against aac(6')-Ib-cr-negative Enterobacter cloacae WH42 harboring wild-type GyrA, ParC, GyrB and qnrA genes by agar dilution method; assay type: functional
Enterobacter cloacae [15] = assay: Antimicrobial activity against aac(6')-Ib-cr-positive Enterobacter cloacae FJ63T harboring qnrS gene by agar dilution method in presence of clavulanic acid; assay type: functional; procedure, shortened: as §2
Klebsiella pneumoniae [16] = assay: Antimicrobial activity against aac(6')-Ib-cr-positive Klebsiella pneumoniae JN132 harboring GyrA S83I, ParC S80I mutant, wild-type GyrB and qnrB genes by agar dilution method; assay type: functional
Procedure, shortened: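 MICs were determined on clinical isolates by CLSI agar dilution (M7-A7) and interpreted against CLSI M100-S17 breakpoints.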

Enterobacter cloacae [17] = assay: Antimicrobial activity against aac(6')-Ib-cr-negative Enterobacter cloacae SH39 harboring GyrA S83I, ParC S80I mutant, wild-type GyrB and qnrA genes by agar dilution method in presence of clavulanic acid; assay type: functional; procedure, shortened: as §3
Enterobacter cloacae [18] = assay: Antimicrobial activity against aac(6')-Ib-cr-negative Enterobacter cloacae SH39 harboring GyrA S83I, ParC S80I mutant, wild-type GyrB and qnrA genes by agar dilution method; assay type: functional
Enterobacter cloacae [19] = assay: Antimicrobial activity against aac(6')-Ib-cr-negative Enterobacter cloacae GZ47T harboring qnrB gene by agar dilution method; assay type: functional
Escherichia coli [20] = assay: Antimicrobial activity against aac(6')-Ib-cr-positive Escherichia coli FJ3 harboring GyrA S83L, ParC S80R mutant, wild-type GyrB and qnrB genes by agar dilution method; assay type: functional
Procedure, shortened: (§4)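 MICs were determined by the CLSI agar dilution method (M7-A7) and interpreted against CLSI M100-S17 breakpoints.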

Citrobacter freundii [21] = assay: Antimicrobial activity against aac(6')-Ib-cr-positive Citrobacter freundii JN1T by agar dilution method; assay type: functional; procedure, shortened: as §4
Escherichia coli [22] = assay: Antimicrobial activity against aac(6')-Ib-cr-negative Escherichia coli PU12 harboring GyrA S83L mutant, wild-type GyrB, ParC and qnrS genes by agar dilution method; assay type: functional; procedure, shortened: as §4
Enterobacter cloacae [23] = assay: Antimicrobial activity against aac(6')-Ib-cr-negative Enterobacter cloacae GZ47T harboring qnrB gene by agar dilution method in presence of Tazobactam; assay type: functional; procedure, shortened: as §4
Klebsiella pneumoniae [24] = assay: Antimicrobial activity against aac(6')-Ib-cr-positive Klebsiella pneumoniae WH99T harboring qnrB gene by agar dilution method in presence of Tazobactam; assay type: functional
Procedure, shortened: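 Transconjugants were made by conjugating a qnr/aac(6')-Ib-cr donor with azide-resistant E. coli J53. Selection used Trypticase soy agar with sodium azide 150 µg/ml and sulfamethoxazole 180 µg/ml. […] MICs were read by CLSI agar dilution (M7-A7) and interpreted per M100-S17.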

Enterobacter cloacae [25] = assay: Antimicrobial activity against aac(6')-Ib-cr-positive Enterobacter cloacae FJ63T harboring qnrS gene by agar dilution method in presence of Tazobactam; assay type: functional; procedure, shortened: as §4
Citrobacter freundii [26] = assay: Antimicrobial activity against aac(6')-Ib-cr-positive Citrobacter freundii TJ15T harboring wild-type GyrA, ParC, GyrB genes by agar dilution method in presence of Tazobactam; assay type: functional; procedure, shortened: as §4
Enterobacter cloacae [27] = assay: Antimicrobial activity against aac(6')-Ib-cr-negative Enterobacter cloacae SH39T harboring qnrA gene by agar dilution method in presence of Tazobactam; assay type: functional; procedure, shortened: as §4
Escherichia coli [28] = assay: Antimicrobial activity against aac(6')-Ib-cr-positive Escherichia coli FJ3 harboring GyrA S83L, ParC S80R mutant, wild-type GyrB and qnrB genes by agar dilution method in presence of Tazobactam; assay type: functional; procedure, shortened: as §1
Citrobacter freundii [29] = assay: Antimicrobial activity against aac(6')-Ib-cr-positive Citrobacter freundii TJ15 harboring GyrA T83I, ParC S80I mutant, wild-type GyrB, qnrB genes by agar dilution method in presence of Tazobactam; assay type: functional; procedure, shortened: as §4
Enterobacter cloacae [30] = assay: Antimicrobial activity against aac(6')-Ib-cr-negative Enterobacter cloacae FJ61 harboring GyrA S83I, GyrA D87A, ParC S80I mutant, wild-type GyrB and qnrS genes by agar dilution method in presence of Tazobactam; assay type: functional; procedure, shortened: as §4
Klebsiella pneumoniae [31] = assay: Antimicrobial activity against aac(6')-Ib-cr-positive Klebsiella pneumoniae JN132 harboring GyrA S83I, ParC S80I mutant, wild-type GyrB and qnrB genes by agar dilution method in presence of Tazobactam; assay type: functional; procedure, shortened: as §1
Klebsiella pneumoniae [32] = assay: Antimicrobial activity against aac(6')-Ib-cr-positive Klebsiella pneumoniae JN41 harboring GyrA S83I, ParC S80I mutant, wild-type GyrB and qnrB genes by agar dilution method in presence of Tazobactam; assay type: functional; procedure, shortened: as §1

CO/N=C(\C(=O)N[C@@H]1C(=O)N2C(C(=O)O)=C(COC(C)=O)CS[C@H]12)c1csc(N)n1 [CEFOTAXIME]
MIC (Klebsiella pneumoniae [1]): 1 µg/mL
MIC (Citrobacter freundii [2]): 0.064 µg/mL (≈ 0.141 µM)
MIC (Enterobacter cloacae [3]): 64 µg/mL (≈ 141 µM)
MIC (Enterobacter cloacae [4]): 0.032 µg/mL (≈ 0.0703 µM)
MIC (Escherichia coli [5]): 0.032 µg/mL
MIC (Enterobacter cloacae [6]): > 256 µg/mL
MIC (Enterobacter cloacae [7]): 32 µg/mL
MIC (Enterobacter cloacae [8]): 256 µg/mL (≈ 562 µM)
MIC (Klebsiella pneumoniae [9]): 0.064 µg/mL
MIC (Escherichia coli [10]): 0.032 µg/mL
MIC (Enterobacter cloacae [11]): 8 µg/mL (≈ 17.6 µM)
MIC (Klebsiella pneumoniae [12]): 64 µg/mL
MIC (Klebsiella pneumoniae [13]): 0.032 µg/mL (≈ 0.0703 µM)
MIC (Enterobacter cloacae [14]): 256 µg/mL (≈ 562 µM)
MIC (Enterobacter cloacae [15]): 0.032 µg/mL
MIC (Klebsiella pneumoniae [16]): 32 µg/mL (≈ 70.3 µM)
MIC (Enterobacter cloacae [17]): 32 µg/mL
MIC (Enterobacter cloacae [18]): 4 µg/mL (≈ 8.78 µM)
MIC (Enterobacter cloacae [19]): 0.25 µg/mL (≈ 0.549 µM)
MIC (Escherichia coli [20]): 128 µg/mL (≈ 281 µM)
MIC (Citrobacter freundii [21]): 8 µg/mL (≈ 17.6 µM)
MIC (Escherichia coli [22]): 16 µg/mL (≈ 35.1 µM)

CCN1CCN(C(=O)N[C@@H](C(=O)N[C@@H]2C(=O)N3[C@@H]2SC(C)(C)[C@@H]3C(=O)O)c2ccccc2)C(=O)C1=O [PIPERACILLIN]
MIC (Enterobacter cloacae [23]): 2 µg/mL
MIC (Klebsiella pneumoniae [24]): 2 µg/mL
MIC (Enterobacter cloacae [25]): 2 µg/mL
MIC (Citrobacter freundii [26]): 1 µg/mL
MIC (Enterobacter cloacae [27]): 1 µg/mL
MIC (Escherichia coli [28]): 2 µg/mL
MIC (Citrobacter freundii [29]): 4 µg/mL
MIC (Enterobacter cloacae [30]): 8 µg/mL
MIC (Klebsiella pneumoniae [31]): 4 µg/mL
MIC (Klebsiella pneumoniae [32]): 4 µg/mL
